Measured values from ChEMBL document CHEMBL1145518, “Potent immune-modulating and anticancer effects of NKT cell stimulatory glycolipids” (2007).
Calls of active or inactive are those of the source. The rule behind the calls is not given here.

Assays:
[1] = Induction of IFN-gamma secretion in human CD161+ CD3+ NKT cells at 10 ug/ml after 18 hrs relative to basal level; format: functional
Outline: (§1)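 Human Vα24i NKT cell lines were expanded for 10 days on irradiated (3,000 rad) autologous immature DCs with 10 units/ml IL-2. The cells (1 × 10^5) were cocultured with 5 × 10^4 irradiated immature CD14+ DCs plus glycolipid at 10 μg/ml. Supernatants were collected at 18 h and read on a 22-plex Luminex bead panel. Triplicates, mean ± SD.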

[2] = Induction of IL2 secretion in human CD161+ CD3+ NKT cells at 10 ug/ml after 18 hrs relative to basal level; format: functional; outline: as §1
[3] = Induction of IL12p70 secretion in human CD161+ CD3+ NKT cells at 10 ug/ml after 18 hrs relative to basal level; format: functional; outline: as §1
[4] = Induction of IL12p40 secretion in human CD161+ CD3+ NKT cells at 10 ug/ml after 18 hrs relative to basal level; format: functional; outline: as §1
[5] = Induction of RANTES secretion in human CD161+ CD3+ NKT cells at 10 ug/ml after 18 hrs relative to basal level; format: functional; outline: as §1
[6] = Induction of MIPalpha secretion in human CD161+ CD3+ NKT cells at 10 ug/ml after 18 hrs relative to basal level; format: functional; outline: as §1
[7] = Induction of MCP1 secretion in human CD161+ CD3+ NKT cells at 10 ug/ml after 18 hrs relative to basal level; format: functional; outline: as §1
[8] = Induction of IL8 secretion in human CD161+ CD3+ NKT cells at 10 ug/ml after 18 hrs relative to basal level; format: functional; outline: as §1
[9] = Induction of TNFalpha secretion in human CD161+ CD3+ NKT cells at 10 ug/ml after 18 hrs relative to basal level; format: functional; outline: as §1
[10] = system: Mus musculus; assay: Increase in CD8/CD4 T cell ratio in BALB/c mouse at 2 ug, iv after 72 hrs by flow cytometry; format: functional, organism-based
[11] = system: Mus musculus; assay: Induction of IFN-gamma secretion in BALB/c mouse serum at 2 ug, iv after 18 hrs relative to control; format: functional
Outline: (§2)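 BALB/c mice received an i.v. injection of 100 μl of glycolipid diluted to 20 μg/ml in saline from DMSO stock, with 1% DMSO as vehicle. Serum cytokines/chemokines were measured at 2 and 18 h after injection.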

[12] = system: Mus musculus; assay: Induction of IL1-beta secretion in BALB/c mouse serum at 2 ug, iv after 18 hrs relative to control; format: functional; outline: as §2
[13] = system: Mus musculus; assay: Induction of IL2 secretion in BALB/c mouse serum at 2 ug, iv after 2 hrs relative to control; format: functional; outline: as §2
[14] = system: Mus musculus; assay: Induction of IL12p70 secretion in BALB/c mouse serum at 2 ug, iv after 18 hrs relative to control; format: functional; outline: as §2
[15] = system: Mus musculus; assay: Induction of IL12p40 secretion in BALB/c mouse serum at 2 ug, iv after 18 hrs relative to control; format: functional; outline: as §2
[16] = system: Mus musculus; assay: Induction of RANTES secretion in BALB/c mouse serum at 2 ug, iv after 2 hrs relative to control; format: functional; outline: as §2
[17] = system: Mus musculus; assay: Induction of MIPbeta secretion in BALB/c mouse serum at 2 ug, iv after 2 hrs relative to control; format: functional; outline: as §2
[18] = system: Mus musculus; assay: Induction of MCP1 secretion in BALB/c mouse serum at 2 ug, iv after 2 hrs relative to control; format: functional; outline: as §2
[19] = system: Mus musculus; assay: Induction of KC secretion in BALB/c mouse serum at 2 ug, iv after 2 hrs relative to control; format: functional; outline: as §2
[20] = system: Mus musculus; assay: Induction of TNFalpha secretion in BALB/c mouse serum at 2 ug, iv after 18 hrs relative to control; format: functional; outline: as §2
[21] = system: Mus musculus; assay: Induction of IL3 secretion in BALB/c mouse serum at 2 ug, iv after 2 hrs relative to control; format: functional; outline: as §2
[22] = system: Mus musculus; assay: Induction of GM-CSF secretion in BALB/c mouse serum at 2 ug, iv after 2 hrs relative to control; format: functional; outline: as §2
[23] = system: Mus musculus; assay: Induction of IL4 secretion in BALB/c mouse serum at 2 ug, iv after 2 hrs relative to control; format: functional; outline: as §2
[24] = system: Mus musculus; assay: Induction of IL6 secretion in BALB/c mouse serum at 2 ug, iv after 2 hrs relative to control; format: functional; outline: as §2
[25] = system: Mus musculus; assay: Induction of IL10 secretion in BALB/c mouse serum at 2 ug, iv after 18 hrs relative to control; format: functional; outline: as §2
[26] = system: Mus musculus; assay: Induction of IL13 secretion in BALB/c mouse serum at 2 ug, iv after 2 hrs relative to control; format: functional; outline: as §2
[27] = Induction of IL3 secretion in human CD161+ CD3+ NKT cells at 10 ug/ml after 18 hrs relative to basal level; format: functional; outline: as §1
[28] = Induction of GM-CSF secretion in human CD161+ CD3+ NKT cells at 10 ug/ml after 18 hrs relative to basal level; format: functional; outline: as §1
[29] = Induction of IL15 secretion in human CD161+ CD3+ NKT cells at 10 ug/ml after 18 hrs relative to basal level; format: functional; outline: as §1
[30] = Induction of IL4 secretion in human CD161+ CD3+ NKT cells at 10 ug/ml after 18 hrs relative to basal level; format: functional; outline: as §1
[31] = Induction of IL6 secretion in human CD161+ CD3+ NKT cells at 10 ug/ml after 18 hrs relative to basal level; format: functional; outline: as §1
[32] = Induction of IL10 secretion in human CD161+ CD3+ NKT cells at 10 ug/ml after 18 hrs relative to basal level; format: functional; outline: as §1
[33] = Induction of IL13 secretion in human CD161+ CD3+ NKT cells at 10 ug/ml after 18 hrs relative to basal level; format: functional; outline: as §1
[34] = system: NKT; assay: Stimulation of cell expansion of human invariant CD161+/ Valpha24+/ CD56+/ CD3+ NKT cells by flow cytometry method; format: functional, cell-based
Outline: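 CD56+ NK/NKT mixtures (2 × 10^6) were isolated from human leukopaks with anti-CD56 microbeads. They were cocultured with 4 × 10^5 autologous immature CD14+ DCs pulsed with glycolipid at 3 μg/ml, or with 0.3% DMSO, on day 2 for 18 h. Suspension cells were then transferred and kept in 100 units/ml IL-2 with fresh medium every 3 days. On day 9, CD161+/Vα24TCR+ cells were gated by flow cytometry and total Vα24i NKT cells counted. Triplicates, mean ± SD.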

[35] = system: Mus musculus; assay: Activation of B cells in BALB/c mouse at 2 ug, iv after 72 hrs by flow cytometry; format: functional, organism-based
[36] = system: TC1; assay: Antitumor activity in TC1 cells xenografted C57BL/6 mouse assessed as suppression of tumor growth at 2 ug, iv; format: functional, cell-based
Outline: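 C57BL/6 mice (n = 5/group) were inoculated i.v. with TC-1 lung cancer cells. They were then treated i.v. with 2 μg glycolipid per mouse, or 100 μl of 1% DMSO, twice weekly for 4 weeks. Kaplan–Meier survival and body weight were followed, with tumor-free mice as an additional control.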

[37] = system: 4T1; assay: Antitumor activity in mouse 4T1 cells xenografted BALB/c mouse assessed as suppression of tumor growth at 2 ug, iv; format: functional, cell-based
Outline: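 BALB/c mice (n = 6) were inoculated s.c. with 4T1 breast cancer cells. From day 3 they were treated i.v. with glycolipid or vehicle twice weekly for 4 weeks. Tumor volume was recorded every 3 days for 1 month, and survival was monitored up to 54 days.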

Structure (SMILES)	Activity [1]	Activity [2]	Activity [3]	Activity [4]	Activity [5]	Activity [6]	Activity [7]	Activity [8]	Activity [9]	Activity [10]	Activity [11]	Activity [12]	Activity [13]	Activity [14]	Activity [15]	Activity [16]	Activity [17]	Activity [18]	Activity [19]	Activity [20]	further results
CCCCCCCCCCCCCC[C@@H](O)[C@@H](O)[C@H](CO[C@H]1O[C@H](CO)[C@H](O)[C@H](O)[C@H]1O)NC(=O)CCCCCCCCCCCCC	2.7	1.8	1.6	1.7	2	3.5	1.4	2.2	3	Active	43.8	2.4	14	3.5	0.9	0.9	1.5	2.6	3.9	2	Activity [21]: 1.5; Activity [22]: 1.6; Activity [23]: 26.2; Activity [24]: 1.5; Activity [25]: 5.4; Activity [26]: 0.9; Activity [27]: 1.7; Activity [28]: 3; Activity [29]: 2.4; Activity [30]: 2.8; Activity [31]: 1.9; Activity [32]: 1.9; Activity [33]: 1.9; Activity [34]: Active; Activity [35]: Active
CCCCCCCCCCCCCCCCCCCCCCCCCC(=O)N[C@@H](CO[C@H]1O[C@H](C(=O)O)[C@H](O)[C@H](O)[C@H]1O)[C@H](O)[C@H](O)CCCCCCCCCCCCCC	3.4	2.3	2.7	1.8	1.6	3.3	1.2	1.4	1.7	Active	27.5	4.8	21.5	1.4	4.4	2.8	1.8	8	16.1	8.7	Activity [36]: Active; Activity [37]: Active; Activity [21]: 10.4; Activity [22]: 37.6; Activity [23]: 21.2; Activity [24]: 4.9; Activity [25]: 1.5; Activity [26]: 1.7; Activity [27]: 1.3; Activity [28]: 2; Activity [29]: 1.7; Activity [30]: 1.5; Activity [31]: 1; Activity [32]: 0.7; Activity [33]: 1.1
